High-throughput results (PubChem BioAssay)
GC-B act – GC-B (human) receptor activation | P20594 | HEK293-GC-B cells, CNP EC30, cGMP TR-FRET; 0% at EC30 CNP, 100% saturating CNP | activation, % at 10 µM | 370,000 compounds, 0.11% hits | AID 1920062;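 active = activation at 10 µM reaching about 35% in either raw or pattern-adjusted values, limit read from the data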
JMJD2C inh – inhibitors of human GASC-1 (JMJD2C) demethylase; Q9H3R0; GST-JMJD2C(1-420) H3K9me3 demethylation, DELFIA europium; inhibition, % at 2.35 µM; 330,000 compounds, 0.069% hits; AID 2099;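 active = more than half of a compound's replicate wells show inhibition beyond 50%, single wells judged on their own value; inconclusive = some, but no more than half, of replicates pass 50% inhibition; inactive = no replicate passes 50% inhibition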;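 also: signal counts dimethyl H3K9 product captured on neutravidin plate; 0% = median of DMSO wells and 100% = 0.3 times that DMSO median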
Target sequence (Q9H3R0 1-420 limits assumed): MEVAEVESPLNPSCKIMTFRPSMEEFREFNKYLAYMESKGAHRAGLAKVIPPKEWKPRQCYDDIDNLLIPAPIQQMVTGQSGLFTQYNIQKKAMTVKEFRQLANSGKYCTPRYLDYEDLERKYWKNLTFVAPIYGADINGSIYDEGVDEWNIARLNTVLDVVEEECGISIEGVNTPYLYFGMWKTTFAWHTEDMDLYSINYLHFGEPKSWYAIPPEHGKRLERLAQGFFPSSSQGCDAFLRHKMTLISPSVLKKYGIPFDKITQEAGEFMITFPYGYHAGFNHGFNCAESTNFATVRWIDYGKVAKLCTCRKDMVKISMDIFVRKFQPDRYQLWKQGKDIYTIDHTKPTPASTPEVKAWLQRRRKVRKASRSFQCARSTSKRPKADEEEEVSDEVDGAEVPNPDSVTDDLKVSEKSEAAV
Hep lipid drop – modulators of hepatic lipid droplet formation. AML12 mouse hepatocytes, oleate lipid droplets, BODIPY imaging. inhibition, % at 6.5 µM. 240,000 compounds, 0.4% hits. AID 1656;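 active = lipid droplet intensity inhibited by at least 50%, with more than 500 cells counted; inconclusive = wells with under 300 cells, treated as cytotoxic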
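material = mouse AML12 hepatocyte cell line, fixed after treatment | also added = 100 µM oleic acid challenge | doses = compound at 6.5 µM only | schedule = overnight exposure | technique = Image-based BODIPY and DAPI two-channel analysis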
GRIN3A LBD mod – modulators (binders) of human NR3A ligand-binding domain; NR3A LBD differential scanning fluorimetry, Tm shift; 0% = protein alone, 100% = glycine-bound protein; Tm shift relative to glycine control, % at 25 µM; 340,000 compounds, 2.5% hits;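 active = melting temperature shift of at least 10% of the positive control shift, at one fixed dose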
GC-A act – GC-A (human) enzyme activation. P16066. AID 1671463. 370,000 compounds, 0.14% hits. HEK293 GC-A cells, cGMP TR-FRET, EC30 ANP; 0% at EC30 ANP, 100% saturating ANP. activation, % at 10 µM; in the data active = activation above about 40%
aDG glyco act – increases alpha dystroglycan glycosylation; Pro5-aDG cells, alpha-DG glycosylation AlphaScreen (IIH6); 0% Pro5, 100% B10-LARGE cell signal; activation, % at 10 µM; 360,000 compounds, 0.22% hits; AID 624168;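 active = activation of at least 8% versus controls, or a plate z-score of at least 8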;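 also: Pro5 are CHO cells carrying HIG-tagged alpha-DG that lacks glycosylation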
* = called active by the depositor; u = inconclusive; x = no result shown. Rows were chosen to be rich in hits. Some 3% of all compounds tested hit in one or more screens of this group.

SMILES	GC-B act	JMJD2C inh	Hep lipid drop	GRIN3A LBD mod	GC-A act	aDG glyco act
O=C(Nc1cccnc1Cl)c1cc2c(s1)-c1ccccc1OC2	6.9	-5.9	5.4	0.5	13.0	0.4
COc1ccc(-c2nc(CS(=O)CC(=O)NCCc3ccc(OC)c(OC)c3)c(C)o2)cc1 (stereo unspecified)	-6.3	4.0	-1.7	-1.1	5.0	-0.3
O=C(N/N=C/c1ccc(O)cc1)c1[nH]c2ccc(Br)cc2c1-c1ccccc1	-9.4	0.9	u	29.1*	0.3	-0.7
COc1ccc2cc(C(=O)N/N=C/c3cc(OC)c(OC)c(OC)c3)[nH]c2c1	1.3	8.3	-5.9	18.8*	5.8	0.0
COc1cc(/C=N/NC(=O)c2cc(-c3cccc(OC(C)C)c3)nc3ccccc23)ccc1O	-21.6	-3.6	x	11.0*	1.4	-0.1
NC(=O)CC[C@H](NC(=O)c1ccc(F)cc1)C(=O)OCC(=O)Nc1c(F)c(F)c(F)c(F)c1F	0.3	-5.3	7.4	11.5*	-1.5	-0.1
CCN=C1S/C(=C\c2ccc(N3CCOCC3)cc2C)C(=O)N1CC	-3.7	-15.4	-4.7	0.3	-4.0	-0.2
C[C@@H]1CN([C@@H](C)CO)S(=O)(=O)c2ccc(Br)cc2O[C@@H]1CN(C)S(=O)(=O)c1ccc(F)cc1	-7.8	x	x	x	-7.1	x
CCCC/C=C1/[C@@H](C(C)C)N(Cc2ccc3c(c2)OCO3)C2=N[C@H](c3ccccc3)CC(=O)N21	-4.9	x	x	x	-1.4	x
CC(=O)NC1C(=O)N(CCN2CCOCC2)c2ccc(Br)cc21 (stereo unspecified)	-4.2	7.5	-13.6	17.9*	2.9	-0.1
COc1ccc(NC(=O)Cc2csc(NC(=O)Nc3ccccc3OC)n2)cc1	1.3	x	x	x	0.4	-0.1
COC(=O)c1cc(C)sc1NC(=O)CN1CCN(C(=O)C2CCCO2)CC1 (stereo unspecified)	-2.5	-0.1	-6.7	4.5	0.1	-0.1
O=c1cc(-c2ccsc2)oc2ccc(-c3ccc4cc[nH]c4c3)cc12	-2.2	4.1	x	14.9*	1.7	1.2
CCOc1ccc(/C=N/NC(=O)c2nnn(-c3nonc3N)c2COc2ccc(F)cc2)cc1	-2.6	31.6	-16.9	38.9*	-4.3	-0.3
C=CCn1c(CNC(=O)c2cccs2)nnc1SCC(=O)c1ccc(Br)cc1	-0.9	-1.9	x	13.3*	-1.8	0.5
CCOCCCNc1nc2c(C)cccn2c(=O)c1/C=C1\SC(=S)N(C(C)CC)C1=O (stereo unspecified)	-3.9	23.9	86.3*	-7.9	-0.4	0.0
COc1ccc(OCC2CN(C3CCCC3)S(=O)(=O)CCO2)cc1 (stereo unspecified)	3.3	x	x	x	2.5	x
Brc1ccc(-c2csc(Nc3nc(-c4ccc(Br)cc4)cs3)n2)cc1	1.5	7.2	28.7	32.2*	0.9	-0.2
COC(=O)c1sccc1-c1ccc(C(=O)Nc2cccc(Cl)c2)o1	0.7	-0.3	x	24.1*	8.4	0.3
Cc1ccc(OCCCC(=O)Nc2ccc(S(=O)(=O)N3CCOCC3)cc2)cc1	1.4	1.9	x	28.0*	1.0	-0.1
CC(=O)OC[C@@H]1CN(Cc2ccccc2)C[C@H](n2cnc3c(NCc4ccc(F)cc4)ncnc32)O1	0.1	x	x	x	2.2	-0.1
O=C(Nc1ccc(Cl)cn1)c1cc2c(s1)-c1ccccc1OC2	-1.5	-2.0	11.1	15.2*	1.8	0.1
COc1ccccc1NC(=O)Nc1nc(CC(=O)Nc2ccc(F)cc2)cs1	1.7	-2.3	x	32.7*	1.3	-0.2
Brc1cccc(Nc2nc(-c3cccnc3)cs2)c1	12.9	-0.2	-9.1	43.0*	8.7	0.3
N#Cc1cc(-c2ccccc2)oc1/N=C/c1ccccc1O	-5.5	2.9	-1.0	18.1*	9.8	0.1
SMILES	GC-B act	JMJD2C inh	Hep lipid drop	GRIN3A LBD mod	GC-A act	aDG glyco act
Cn1c(SCC(=O)Nc2cccc(F)c2)nnc1-c1cc2ccccc2o1	-11.0	4.6	-2.5	11.0*	-7.6	-0.2
Cc1ccc(S(=O)(=O)N2c3ccccc3CC2C)cc1 (stereo unspecified)	-11.8	-0.5	-4.2	-0.6	-14.0	0.1
CC(Sc1nnc(-c2ccco2)n1C)C(=O)N1C(C)CCCC1C (stereo unspecified)	4.9	8.0	-10.0	2.4	-2.4	-0.3
CCOc1ccc(Br)cc1S(=O)(=O)Nc1ccc(Cl)c(S(=O)(=O)N(CC)c2ccccc2)c1	-4.0	-38.7	-2.4	12.5*	2.9	0.0
COc1ccccc1-c1cnc(C(O)c2cc(C)ccc2C)[nH]1 (stereo unspecified)	-1.7	x	x	x	-3.6	-0.3
Clc1cccc(Cl)c1/C=C/c1nc2ccccc2[nH]1	x	-7.7	x	3.5	x	0.4
COc1ccccc1C(=O)NNC(=O)c1ccc2ccccc2c1O	1.8	x	x	x	0.3	0.1
FC(F)(F)c1ccccc1/C=N/N1CCN(Cc2ccccc2)CC1	-1.2	0.8	-2.9	18.0*	2.4	-0.1
Cc1cc(C)cc(-n2ncc3c2CCCC3NC(=O)c2ccccc2)c1 (stereo unspecified)	-1.4	x	x	x	-10.1	0.8
CCN(CC)C(=O)CC[C@H]1CC[C@]2(CCCN(Cc3ccccn3)C2)O1	8.9	x	x	x	0.3	x
O=C(Cn1c(=O)n(CC2CCCO2)c(=O)c2ccccc21)c1ccc(Cl)c(Cl)c1 (stereo unspecified)	-1.5	-24.6	5.5	-10.1	1.1	-0.1
COc1ccc(S(=O)(=O)Nc2cccc3c2O[C@@H](CN(C)Cc2ccc(C(=O)O)cc2)[C@@H](C)CN([C@H](C)CO)C3=O)cc1	5.7	1.5	x	-0.7	3.3	-0.4
Cc1nnn(-c2nonc2N)c1C(=O)N/N=C/c1cccc2ccccc12	-5.4	-1.3	2.3	33.1*	-5.1	-0.6
COC(=O)[C@H]1C[C@@]2(N3CCCC3)c3ccccc3N[C@H]2N1S(C)(=O)=O	-1.8	x	x	x	-6.3	x
CCNC(=S)N(CCc1ccc(S(N)(=O)=O)cc1)C1CC(=O)N(c2ccccc2)C1=O (stereo unspecified)	-16.8	-8.3	-16.3	-2.7	-35.4	-0.3
COc1cc2c(cc1NC(=O)Nc1ccccc1)oc1ccccc12	-10.2	-1.7	x	15.7*	-3.6	0.4
Nc1ccn([C@@H]2O[C@H](C(=O)N[C@H](Cc3ccccc3)C(=O)N3CCC(F)(F)CC3)[C@@H](O)[C@H]2O)c(=O)n1	9.2	x	x	x	3.0	x
O=C1CC(N(CCc2ccccc2)C(=S)Nc2ccccc2)C(=O)N1c1ccc(F)cc1 (stereo unspecified)	4.0	1.3	-14.3	27.4*	-3.8	0.1
COc1ccc(CN2C(=O)c3ccccc3C(/C=N/OCc3ccc(Cl)cc3)C2=O)cc1 (stereo unspecified)	-15.5	-3.4	x	11.3*	-0.5	-0.5
